# Results taken from PubChem BioAssay.
# The source made the active and inactive calls.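 How the source made its calls, unless noted: active means GFP response above 150% of the DMSO level; inconclusive means fewer than 70 events counted for a yeast strain; inactive means the rest.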
# Legend:
# [1] = hit retest on RPL19A-GFP reporter strain – cell-based, S. cerevisiae, flow cytometry, cherry picks, mother/daughter gates, confirmation (AID 2270;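 active means GFP response below 50% of the DMSO control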); conditions: 3 h, at 10 µM, stronger effect = lower value, 100 = same GFP as DMSO wells
# [2] = yeast TOR pathway reporter LAP4-GFP change – cell-based, cherry picks, flow cytometry, mother/daughter gates, confirmation (AID 2271;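 active means GFP response above 150% of the DMSO control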;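 further: ratio of sample to DMSO plate mean so 100% equals DMSO level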); conditions: S. cerevisiae LAP4-GFP strain, 3 h, at 10 µM, stronger effect = higher value, 100 means same as DMSO control
# Summary of the method: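 Material: Alexa 633-stained baker's yeast GFP-fusion strain; Compound dosing: single test-compound dose, 10 µM final; Incubation: 30 °C, 3 h compound incubation, rotating; Detection: HT flow cytometry, GFP fluorescence channel; Control set: positive rapamycin (400 ng/mL), negative DMSO.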
# [3] = TOR pathway reporter MEP2-GFP, retest of hits – S. cerevisiae, flow cytometry GFP, cherry picks, confirmation (AID 2272;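 active means GFP response above 150% of the DMSO control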;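 further: ratio of well signal to plate DMSO mean so 100% equals DMSO level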); conditions: S. cerevisiae MEP2-GFP strain, 3 h, at 10 µM, stronger effect = higher value
# [4] = yeast AGP1-GFP fluorescence change, single-dose – cell-based, flow cytometry, S. cerevisiae, cherry picks, confirmation (AID 2273);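 further: median GFP channel fluorescence over the whole cell population gate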; conditions: S. cerevisiae AGP1-GFP strain, 3 h, at 10 µM
# [5] = TOR pathway CIT2 reporter hit retest – S. cerevisiae, GFP fusion, cherry picks, mother/daughter gates, confirmation (AID 2274); conditions: S. cerevisiae CIT2-GFP strain, flow cytometry, 3 h, at 10 µM, stronger effect = higher value
# [6] = measured here: daughter cell gate
# [7] = measured here: mother cell gate
# [8] = measured here: daughter cell gate response
# [9] = measured here: mother cell gate response
SMILES,GFP response vs DMSO [1],"GFP response vs DMSO [1, 6]","GFP response vs DMSO [1, 7]",GFP response relative to DMSO [2],"GFP response relative to DMSO [2, 8]","GFP response relative to DMSO [2, 9]",GFP response vs DMSO [3],"GFP response, % of DMSO [4]","GFP response, % of DMSO [5]","GFP response, % of DMSO [5, 6]","GFP response, % of DMSO [5, 7]"
S=C(Sc1ccc(Cl)cc1)Sc1ccc(Cl)cc1,97.6% (inactive),93.2%,95.1%,112% (inactive),108%,115%,112% (inactive),110% (inactive),112% (inactive),105%,107%
Cc1nc2ccccc2n2c(O)c(CC(=O)O)cc12,98.7% (inactive),98.5%,99.3%,103% (inactive),96.5%,99.5%,102% (inactive),98.9% (inactive),92.1% (inactive),96.4%,85.1%
CCOC(=O)CNc1c(-c2ccc(O)cc2)nc2ccc(Cl)cn12,101% (inactive),99.8%,101%,96.5% (inactive),95%,97.5%,102% (inactive),95.4% (inactive),96.4% (inactive),96.4%,95.6%
Cc1ccc(C2=NOC(=O)/C2=C\c2ccc(C)o2)cc1,101% (inactive),89.7%,90.8%,230% (active),134%,224%,110% (inactive),97% (inactive),87.2% (inactive),87.3%,72.8%
O=C1C2C3C=CC(CNS(=O)(=O)c4ccccc4)(O3)C2C(=O)N1c1ccc(Cl)cc1 (stereo unspecified),102% (inactive),103%,102%,110% (inactive),109%,109%,114% (inactive),99.7% (inactive),111% (inactive),113%,108%
COc1cccc(NC(=O)c2ccc3c(c2)CCCC3)c1,101% (inactive),98.4%,102%,96.2% (inactive),97.2%,99.3%,97.8% (inactive),90.6% (inactive),103% (inactive),101%,102%
COc1ccc(OC)c(/C=C/C(=O)c2ccc(Cl)cc2)c1,92.2% (inactive),91.9%,92%,104% (inactive),97.6%,105%,96.2% (inactive),98.5% (inactive),101% (inactive),101%,101%
CCCc1[nH]nc2c1C(c1ccc(OC)c(Cn3nnc4ccccc43)c1)C(C#N)=C(N)O2 (stereo unspecified),98% (inactive),98.6%,98.2%,104% (inactive),102%,103%,100% (inactive),103% (inactive),99.7% (inactive),99.1%,99.7%
COc1ccc(N2CCN(c3nc4c(C)cccn4c(=O)c3/C=C(\C#N)C(N)=O)CC2)cc1,97.8% (inactive),97.3%,97.5%,101% (inactive),101%,101%,103% (inactive),106% (inactive),103% (inactive),105%,102%
O=S(=O)(c1ccccc1)N1N=C(c2cccs2)CC1c1ccc(F)cc1 (stereo unspecified),99.7% (inactive),97.8%,100%,97.4% (inactive),94.1%,101%,100% (inactive),104% (inactive),97.8% (inactive),96.5%,98.7%
Cc1ccn2c(NC(=O)c3ccco3)c(-c3ccccc3)nc2c1,98.6% (inactive),100%,96.6%,96.7% (inactive),96%,96.1%,107% (inactive),94.8% (inactive),103% (inactive),103%,101%
Cc1ccccc1C(=O)Nc1ccccc1,96.4% (inactive),94.9%,97.4%,96.7% (inactive),97.6%,97.2%,96.2% (inactive),100% (inactive),101% (inactive),103%,102%
CCCc1[nH]nc2c1C(c1ccccc1OCC)C(C#N)=C(N)O2 (stereo unspecified),98.4% (inactive),99.5%,98%,99.8% (inactive),98.7%,101%,100% (inactive),102% (inactive),99.1% (inactive),96.5%,98.7%
O=S1(=O)Nc2c(ccc3cccnc23)-c2ccccc21,89.9% (inactive),91.7%,103%,124% (inactive),104%,163%,112% (inactive),103% (inactive),111% (inactive),108%,113%
COc1ccc(Cl)cc1C(Nc1cccnc1)c1ccc2cccnc2c1O (stereo unspecified),97% (inactive),98.8%,95.2%,121% (inactive),109%,127%,116% (inactive),97.1% (inactive),109% (inactive),115%,101%
CCOC(=O)COc1c(Cl)cc(/C=C2\N=C(C)OC2=O)cc1OC,105% (inactive),105%,103%,109% (inactive),108%,113%,104% (inactive),98.9% (inactive),103% (inactive),105%,99.8%
